Assay outcomes deposited in PubChem by several laboratories.
Sampled rows, rich in hits. Any-hit rate of the full collection: about 1.9%.
SKN-1 block: blocks SKN-1 activity in C. elegans | inhibition, % at 21.8 µM | 0.49% of 360,000 active | AID 624304 | C. elegans VP596 Pgst-4::GFP/RFP ratio, acrylamide-induced, 24 h;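 active = interference check ratio from 0.5 to 1.5 plus GFP to RFP signal ratio inhibition reaching or exceeding a fixed threshold, cut at about 30% in these data, passing the limit was not always enough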
PG9 Ab binder: small molecules binding HIV-1 gp120 antibody PG9; TR-FRET gp120-PG9 antibody binding; inhibition, % at 6.7 µM; 0.43% of 360,000 active; in the data active = inhibition above about 8.5%
Rev-erbA mod: modulates human Rev-erb alpha binding to DNA; Rev-erbα–FITC-DNA binding, fluorescence polarization, 90 min; activity, % at 10 µM; 0.79% of 370,000 active; P20393;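 active = activity above about 14%, limit read from the data; passing the limit was not always enough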;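 note: 0% = DMSO wells with 35 nM protein and 100% = DMSO wells with 750 nM protein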
Target sequence (P20393 whole entry, looked up): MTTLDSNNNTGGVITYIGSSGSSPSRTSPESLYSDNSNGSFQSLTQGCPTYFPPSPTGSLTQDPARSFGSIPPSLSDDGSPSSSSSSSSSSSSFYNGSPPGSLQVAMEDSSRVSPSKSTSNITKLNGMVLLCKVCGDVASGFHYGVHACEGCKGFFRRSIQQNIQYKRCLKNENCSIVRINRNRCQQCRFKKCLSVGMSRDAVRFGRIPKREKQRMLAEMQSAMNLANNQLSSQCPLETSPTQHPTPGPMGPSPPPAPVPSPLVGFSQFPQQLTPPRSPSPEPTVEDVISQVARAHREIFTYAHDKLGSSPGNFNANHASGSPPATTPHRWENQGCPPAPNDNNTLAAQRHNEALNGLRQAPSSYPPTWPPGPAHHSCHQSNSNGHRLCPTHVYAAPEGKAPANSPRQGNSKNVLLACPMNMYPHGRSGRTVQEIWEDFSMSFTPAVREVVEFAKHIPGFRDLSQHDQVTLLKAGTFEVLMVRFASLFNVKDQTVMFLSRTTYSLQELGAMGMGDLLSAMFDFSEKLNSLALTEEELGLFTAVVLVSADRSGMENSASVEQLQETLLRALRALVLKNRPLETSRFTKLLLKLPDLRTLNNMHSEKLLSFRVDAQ
MT1-MMP act inh: blocks activation of human MT1-MMP; AID 651647; P50281; 0.061% of 360,000 active; HT1080 RFP-PRO-GFP cells, GFP/RFP ratio fluorescence, overnight; percent of plate control window, DMSO zero; GFP/RFP ratio change, % at 20 µM;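 active = GFP/RFP ratio change of at least 30% with cell ATP level not reduced by more than half and red fluorescence within 50% of control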
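Material: RFP-PRO-GFP reporter HT1080 cells. Dosing: single-point 20 µM compound, 1% DMSO. Controls: DMSO and RFP-L50D-GFP cell wells. Timing: cells overnight before dosing, compound overnight, 37 °C, 5% CO2. Measure: GFP/RFP fluorescence ratio.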
NR2E3 ag-1: activates human NR2E3 receptor; inhibition of corepressor binding, % at 3.98 µM; AID 602229; Q9Y5X4; CHO-S Gal4-NCOR/VP16-NR2E3 two-hybrid, luciferase; 0.35% of 360,000 active;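 active = inhibition above the mean of all tested compounds plus 3 SD, cut at about 70% in these data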;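 note: 0% = DMSO with NR2E3 transfected cells and 100% = cells lacking NR2E3 construct; higher means lower luciferase signal from less NR2E3 corepressor binding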
NR2E3 ag-2: agonists of human nuclear receptor NR2E3; GST-NR2E3/biotin-RetCOR TR-FRET, 1536-well; inhibition of corepressor binding, % at 4.78 µM; AID 2300; 0.12% of 320,000 active; Q9Y5X4;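 active = percent inhibition above the cutoff of mean plus 3 SD of all tested compounds, set per screening campaign, cut at about 20% in these data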;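 note: 0% = DMSO wells and 100% = biotin wells as full block of FRET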
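Material: NR2E3–RetCOR corepressor complex / Incubation: Compound–protein incubation for 5 h at 4 °C / Dosing: compound at 4.8 µM, single dose / Detection: time-resolved FRET / Benchmarks: high control biotin, low control 0.6% DMSO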
Rev-erbA confirm: Rev-erb alpha (human) modulation, hit confirmation. activation, % at 25 µM. Rev-erb alpha FITC-DNA binding, fluorescence polarization, 90 min. shares compounds with Rev-erbA mod. 61% of 3,000 active;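 active = activation at or above a set limit, or at least 3 SD above the negative control mean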;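 note: 0% = 35 nM protein with DMSO and 100% = 750 nM protein high control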
RORg counter: affects RORgamma DNA binding in a Rev-erb alpha counter-screen. 8% of 910 active. purified RORgamma protein-FITC-DNA binding, fluorescence polarization. shares compounds with Rev-erbA mod. IC50, µM;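 active = Compounds whose fitted half-maximal concentration for disrupting protein-DNA binding is below 10 micromolar; the record names Rev-erb in its text, so the target is in doubt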
The depositor's hits bear a star; i = inactive; x = not tested or not shown.

SMILES	SKN-1 block	PG9 Ab binder	Rev-erbA mod	MT1-MMP act inh	NR2E3 ag-1	NR2E3 ag-2	Rev-erbA confirm	others
CCOC(=O)c1c(NC(=O)CSc2nc3ccccc3s2)sc(C(C)=O)c1C	17.4	-1.0	25.3*	-11.3	18.9	4.0	42.7*	RORg counter=>40
CC(C)c1nc2sc3c(=O)[nH]cnc3c2c2c1CCCC2	-6.2	0.0	24.6*	1.7	-23.6	-0.4	-0.1
COC(=O)c1ccc(Cn2ccc3ccc(-c4ccc5ccn(C(=O)c6cccc(OC)c6)c5c4)cc32)cc1	x	x	39.5*	x	x	x	52.2*	RORg counter=>40
CC(=O)c1sc(NC(=O)COc2ccc(Cl)cc2Cl)nc1C	1.0	0.4	31.0*	6.4	-24.4	3.9	1.2
Cc1cc(N2CCOCC2)n2nc(C)c(-c3ccc(Cl)cc3)c2n1	-14.7	1.3	25.6*	1.9	-39.7	3.9	-1.1
COc1ccc(OC)c(CN2C(=O)CN(S(C)(=O)=O)CC2(C)c2nnnn2C2CCCC2)c1 (stereo unspecified)	x	x	1.8	x	x	x	x
N#Cc1c(-c2ccccc2F)cc(C2CC2)nc1SCC(=O)c1cccs1	3.9	-4.8	40.1*	-90.4	-16.7	-1.8	27.9*
Cc1ccccc1-c1cccc2[nH]c3c(c12)CCN1C(=O)[C@H]2[C@H](C)ON(C)[C@H]2C[C@@H]31	x	0.5	3.8	x	x	x	x
CCOC(=O)[C@]12CCCC3=C1N(CCC3)C(=O)[C@@H](CC(=O)N1CCC(c3ccccc3)CC1)C2	x	x	4.2	x	x	x	x
Cc1nc(N2CCN(c3ccccn3)CC2)c2c(C)c(C(=O)N3CCN(c4ccc(F)cc4)CC3)sc2n1	6.4	-1.4	19.8*	-3.2	-3.1	2.8	6.5
COC(=O)c1c(C)[nH]c(C(=O)/C=C/c2ccc(C)cc2)c1C	2.8	2.7	26.3*	1.7	-23.7	-8.8	-0.5
Cc1ccc(Nc2nc(-c3ccccc3)cs2)nc1	25.2	-0.9	3.6	-0.8	-173.2	x	x
N#CCSc1nnc(-c2sc3ccccc3c2Cl)o1	-0.7	-2.6	-3.2	2.7	-9.1	-2.2	x
c1csc(-c2nnc(SCc3cccc4ccccc34)o2)c1	x	x	8.4	x	x	x	x
COc1ccccc1NC(=O)c1cnc(SCC(=O)NCCc2ccccc2)n(C)c1=O	-3.0	2.2	13.8*	0.5	-19.8	0.1	31.9*	RORg counter=i
COc1ccccc1Cc1c(-c2ccc(OC)c(OC)c2)nc2c(C)cc(Br)cn12	2.5	-1.8	6.2	-3.7	-13.9	x	x
Cc1cc(C)cc(-n2ncc3c2CCCC3NC(=O)c2cc(C)n(C)n2)c1 (stereo unspecified)	10.3	1.4	-0.7	3.9	-17.1	-0.1	x
O=C(Nc1nc(-c2cccs2)c(-c2cccs2)s1)C1CCCC1	-2.5	4.0	80.3*	-40.2	-5.2	x	113.9*	RORg counter=i
COCCCn1c(C(=O)NCCC2=CCCCC2)cc2c(=O)n3cccc(C)c3nc21	7.4	1.0	62.3*	7.8	-15.6	-1.4	39.9*	RORg counter=>40
O=C(Nc1cccc(C(F)(F)F)c1)OC1CC2CC1[C@H]1CCCCN1[C@H]2Cc1ccccc1 (stereo partly specified)	x	x	10.6	x	x	x	x
C#CCNC(=O)C[C@H]1C[C@@]2(C(=O)OC)C(=C[C@H](C(C)C)O[C@@H]2C2CC2)N(CCc2ccc(OC)c(OC)c2)C1=O	x	x	0.2	x	x	x	x
O=C1/C(=C\c2cc(Cl)c(O)c(Cl)c2)SC(=S)N1Cc1ccccc1	-0.6	1.5	67.3*	-43.7	26.2	x	50.9*	RORg counter=i
CCc1cc2c(nc1CC)CCCN2CCOC	x	0.0	-8.8	x	x	x	x
CCc1nnc(NS(=O)(=O)c2ccc(NS(=O)(=O)c3ccccc3[N+](=O)[O-])cc2)s1	-3.9	-2.4	-0.5	1.0	6.2	2.3	x
COC(=O)c1cc2c(c3c4ccccc4n(S(=O)(=O)c4ccccc4)c13)C(=O)N(Cc1ccc(C(F)(F)F)cc1)C2	x	-0.8	-1.2	x	x	x	x
COC(=O)c1ccc(Cn2ccc3ccc(-c4ccc5ccn(C(=O)c6ccccc6C)c5c4)cc32)cc1	x	x	30.2*	x	x	x	42.1*	RORg counter=>40
